Columns and labels:
[1] = Tissue levels of PCB 95 and OH-PCB metabolites by GC-ECD; assay type: in vivo, female C57Bl/6 mice; details: for levels in adipose and brain samples: detection limits 11 to 16 ng/g tissue; for concentration at 24 h: female, C57Bl/6, mouse, brain
[2] = Enantiomeric fractions in tissues by enantioselective GC; assay type: in vivo, female C57Bl/6 mice
Method in brief: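 Extracts of blood, brain, liver and adipose came from mice given 0.1, 1.0 or 6.0 mg/kg/day orally in peanut butter for 39 days and sacrificed 24 h after the last dose. Enantioselective GC-ECD used Chirasil Dex, BGB-172 or ChiralDex B-DM columns: 35 to 140 °C held 420 min, then 200 °C; injector and detector 250 °C; helium 3 mL/min. EF = A1/(A1+A2), E1 being the first-eluting atropisomer; mean ± SD.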

CYP3A11 mRNA = assay: Hepatic CYP3A11 mRNA level by qPCR; assay type: in vivo, female C57Bl/6 mice; details: liver, high dose 6 mg/kg b.w./day, 39 days oral
[3] = tested on: P450 mRNA (CYP1A2, CYP3A11, CYP2B10, CYP2S1); assay: Brain P450 mRNA levels by qPCR; assay type: in vivo, female C57Bl/6 mice; details: 39 days oral
CYP2B10 mRNA = assay: Hepatic CYP2B10 mRNA level by qPCR; assay type: in vivo, female C57Bl/6 mice; details: liver, low dose 0.1 mg/kg b.w./day, 39 days oral
CYP2S1 mRNA = assay: Hepatic CYP2S1 mRNA level by qPCR; assay type: in vivo, female C57Bl/6 mice; details: liver, all doses, 39 days oral
General toxicity = assay type: in vivo, female C57Bl/6 mice; details: 0.1, 1 or 6 mg/kg b.w./day oral for 39 days, any dose level
Method in brief: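 Seven-week-old female C57Bl/6 mice, housed singly on a 12 h reverse light cycle, were acclimated 7 days. They then took the test compound in peanut butter daily at 0.1, 1.0 or 6.0 mg/kg/day for 39 days, with the amount adjusted to daily body weight; vehicle controls received peanut butter only. Body weights were recorded daily and analysed by two-way repeated measures ANOVA.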

CYP1A2 mRNA = assay: Hepatic CYP1A2 mRNA level by qPCR; assay type: in vivo, female C57Bl/6 mice; details: liver, 39 days oral
[4] = cited from earlier work

Oc1cc(Cl)c(Cl)c(-c2cc(Cl)ccc2Cl)c1Cl [5-95, 2,2′,3,5′,6-pentachlorobiphenyl-5-ol]
levels in adipose and brain samples [1]: below their respective detection limits
enriched atropisomer ([2]; liver, high dose treatment group): E1-5-95 was enriched
enantiomeric enrichment ([2]; liver, medium dose treatment group): no consistent enantiomeric enrichment

Clc1ccc(Cl)c(-c2c(Cl)ccc(Cl)c2Cl)c1 [PCB 95, 2,2′,3,5′,6-pentachlorobiphenyl]
concentration at 24 h ([1]; oral, 6 mg/kg/day): 360 ng/g
concentration at 24 h ([1]; po): 37 to 360 ng/g
increase in adipose levels of PCB 95 ([1]; low to medium dose (10-fold increase in dose)): 10 fold
hepatic CYP3A11 levels compared to control (CYP3A11 mRNA): no change
brain P450 mRNA levels [3]: not affected
CYP2B10 mRNA levels compared to control (CYP2B10 mRNA): no change
average EF value across treatment groups ([2]; adipose, EF = A1/(A1+A2)): ≈ 0.19
enriched atropisomer ([2]; blood, brain, liver and adipose, all three treatment groups): E2-PCB 95 was enriched
average EF across treatment groups ([2]; liver and blood, EF = A1/(A1+A2)): approximately 0.10
hepatic CYP2S1 mRNA levels (CYP2S1 mRNA): not affected
effect on final body weight, growth rate or other signs of general toxicity (General toxicity): no effect
CYP1A2 transcript levels relative to control (CYP1A2 mRNA; high dose 6 mg/kg b.w./day): not changed
induction of CYP1A2 mRNA compared to control (CYP1A2 mRNA; low dose 0.1 mg/kg b.w./day): 1.9 fold

COc1c(Cl)c(Cl)c(-c2cc(Cl)ccc2Cl)c(Cl)c1OC [4,5-95, 4,5-dimethoxy-2,2′,3,5′,6-pentachlorobiphenyl]
levels in adipose and brain samples [1]: below their respective detection limits

Oc1cc(Cl)c(-c2cc(Cl)ccc2Cl)c(Cl)c1Cl [4-95, 2,2′,3,5′,6-pentachlorobiphenyl-4-ol]
levels in adipose and brain samples [1]: below their respective detection limits
level in liver ([1]; liver, low dose treatment group): below the detection limit

Oc1c(Cl)cc(-c2ccc(Cl)c(Cl)c2)c(Cl)c1Cl [4-107, 2,3,3′,4′,5-pentachlorobiphenyl-4-ol]
level in fetal brains ([4]; fetal brain after oral administration of 4-107 to pregnant Wistar rats): ~ 1 μg/g tissue
level in post-weanling rats ([4]; post-weanling rats): below detection

COc1c(Cl)cc(Cl)c(-c2cc(Cl)ccc2Cl)c1Cl [3-103, 3 Methoxy 2,2′,4,5′,6-pentachlorobiphenyl]
levels in adipose and brain samples [1]: below their respective detection limits

Reference: publication PMC3475189 (Environmental science & technology, 2012)
